From ChEMBL document CHEMBL2177085 (J Med Chem, 2012)
Each block holds one compound with its values, some of them ahead of it.

Tests used:
MKN-45 [1] = test: Cytotoxic activity against human MKN45 cells assessed as cell viability at 1 uM incubated for 5 days by MTT assay; type: functional; conditions: MKN-45, 120 h, read-out: Activity
Outline: (§1)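 MTT viability: exponentially growing cells, 10 000 viable cells/well in RPMI plated overnight, then exposed to test compounds for 3 days (HT-29, Molm-14) or 5 days (Mkn-45) at 37 °C, 5% CO2. MTT added for 4 h, then SDS/HCl solubilization overnight and absorbance read at 562 nm. Viability is expressed relative to untreated cells (100%). Triplicate.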

MKN-45 [2] = test: Cytotoxic activity against human MKN45 cells assessed as cell viability at 10 uM incubated for 5 days by MTT assay; type: functional; conditions: MKN-45, 120 h, read-out: Activity; outline: as §1
[3] = molecular target: Platelet-derived growth factor receptor beta (Homo sapiens) (UniProt P09619); test: Inhibition of PDGFRbeta assessed as enzyme residual activity at 10 uM relative to untreated control
Outline: (§2)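 Residual kinase activity at 10 μM compound, determined by a commercial kinase profiling service (Millipore) across 15 kinases of different classes. Each compound tested in duplicate.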

MOLM-14 [4] = test: Cytotoxic activity against human MOLM14 cells assessed as cell viability at 0.5 uM incubated for 3 days by MTT assay; type: functional; conditions: MOLM-14, 72 h, read-out: Activity; outline: as §1
MOLM-14 [5] = test: Cytotoxic activity against human MOLM14 cells assessed as cell viability at 1 uM incubated for 3 days by MTT assay; type: functional; conditions: MOLM-14, 72 h, read-out: Activity; outline: as §1
MOLM-14 [6] = test: Cytotoxic activity against human MOLM14 cells assessed as cell viability at 10 uM incubated for 3 days by MTT assay; type: functional; conditions: MOLM-14, 72 h, read-out: Activity; outline: as §1
MOLM-14 [7] = test: Cytotoxic activity against human MOLM14 cells assessed as cell viability at 20 uM incubated for 3 days by MTT assay; type: functional; conditions: MOLM-14, 72 h, read-out: Activity; outline: as §1
[8] = molecular target: Epidermal growth factor receptor (Homo sapiens) (UniProt P00533); test: Inhibition of EGFR assessed as enzyme residual activity at 10 uM relative to untreated control; outline: as §2
[9] = molecular target: Protein kinase C alpha type (Homo sapiens) (UniProt P17252); test: Inhibition of PKCalpha assessed as enzyme residual activity at 10 uM relative to untreated control; outline: as §2
MKN-45 [10] = test: Cytotoxic activity against human MKN45 cells assessed as cell viability at 20 uM incubated for 5 days by MTT assay; type: functional; conditions: MKN-45, 120 h, read-out: Activity; outline: as §1
[11] = Inhibition of angiogenesis in chick embryo model assessed as reduction in vessel growth at 26 nM incubated for 24 hrs; type: functional, Gallus gallus
Outline: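 White leghorn eggs incubated at 37.5 °C, 62% humidity. At 70 h, albumen removed and shell windowed. From 75 h, 15 agarose pellets (from a 26 mM DMSO stock in 2% agarose; final concentration 26 nM) placed on the area vasculosa.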

[12] = molecular target: Protein kinase C gamma type (Homo sapiens) (UniProt P05129); test: Inhibition of PKCgamma assessed as enzyme residual activity at 10 uM relative to untreated control; outline: as §2
[13] = molecular target: Protein kinase C iota type (Homo sapiens) (UniProt P41743); test: Inhibition of PKCiota assessed as enzyme residual activity at 10 uM relative to untreated control; outline: as §2
[14] = molecular target: Cyclin-dependent kinase 1/cyclin B1 (Homo sapiens) (UniProt P06493+P14635); test: Inhibition of CDK1/cyclinB assessed as enzyme residual activity at 10 uM relative to untreated control; type: protein-complex assay; outline: as §2
[15] = molecular target: T1, Glycogen synthase kinase-3 beta (Homo sapiens, UniProt P49841); test: Inhibition of GSK3beta
Outline: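 IC50 determined by a commercial kinase profiling service (Millipore IC50 Profiler); duplicate testing.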
Target sequence in this assay (P49841 whole entry): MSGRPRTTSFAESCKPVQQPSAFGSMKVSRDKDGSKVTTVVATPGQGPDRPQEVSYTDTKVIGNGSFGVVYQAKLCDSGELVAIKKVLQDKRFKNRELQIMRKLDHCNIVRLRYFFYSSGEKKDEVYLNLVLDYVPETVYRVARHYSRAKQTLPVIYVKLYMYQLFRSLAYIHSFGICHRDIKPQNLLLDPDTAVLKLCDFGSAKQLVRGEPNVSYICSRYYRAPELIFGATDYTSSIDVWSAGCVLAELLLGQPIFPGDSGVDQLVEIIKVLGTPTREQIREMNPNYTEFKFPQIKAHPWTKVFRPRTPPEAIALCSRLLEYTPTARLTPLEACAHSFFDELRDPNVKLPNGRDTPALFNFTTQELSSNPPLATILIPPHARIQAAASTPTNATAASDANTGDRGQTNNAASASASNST

[16] = molecular target: Receptor-type tyrosine-protein kinase FLT3 (Homo sapiens) (UniProt P36888); test: Inhibition of FLT3 assessed as enzyme residual activity at 10 uM relative to untreated control; outline: as §2
MKN-45 [17] = test: Cytotoxic activity against human MKN45 cells assessed as cell viability at 0.5 uM incubated for 5 days by MTT assay; type: functional; conditions: MKN-45, 120 h, read-out: Activity; outline: as §1
MKN-45 [18] = test: Induction of apoptosis in human MKN45 assessed as accumulation at subG1 phase at 20 uM incubated for 7 days by flow cytometry (reference value: 10.9 +/- 3.2%); type: functional
MKN-45 [19] = test: Induction of apoptosis in human MKN45 assessed as accumulation at subG1 phase at 10 uM incubated for 7 days by flow cytometry (reference value: 10.9 +/- 3.2%); type: functional
MKN-45 [20] = test: Induction of apoptosis in human MKN45 assessed as accumulation at subG1 phase at 15 uM incubated for 7 days by flow cytometry (reference value: 10.9 +/- 3.2%); type: functional
MOLM-14 [21] = test: Cytotoxic activity against human MOLM14 cells assessed as cell viability at 50 uM incubated for 3 days by MTT assay; type: functional; conditions: MOLM-14, 72 h, read-out: Activity; outline: as §1
HUVEC [22] = test: Induction of apoptosis in human HUVEC assessed as accumulation at subG1 phase at 2.6 uM incubated for 4 days by flow cytometry (reference value: 15.4 +/- 1.5%); type: functional
[23] = molecular target: CDK6/cyclin D3 (Homo sapiens) (UniProt P30281+Q00534); test: Inhibition of CDK6/cyclinD3 assessed as enzyme residual activity at 10 uM relative to untreated control; type: protein-complex assay; outline: as §2
[24] = molecular target: T1, Glycogen synthase kinase-3 beta; test: Inhibition of GSK3beta assessed as enzyme residual activity at 10 uM relative to untreated control; outline: as §2
Target sequence in this assay (P49841 whole entry, looked up): as the sequence (P49841 whole entry) above

MKN-45 [25] = test: Cytotoxic activity against human MKN45 cells assessed as cell viability at 50 uM incubated for 5 days by MTT assay; type: functional; conditions: MKN-45, 120 h, read-out: Activity; outline: as §1
[26] = molecular target: Hepatocyte growth factor receptor (Homo sapiens) (UniProt P08581); test: Inhibition of MET assessed as enzyme residual activity at 10 uM relative to untreated control; outline: as §2
[27] = molecular target: RAF proto-oncogene serine/threonine-protein kinase (Homo sapiens) (UniProt P04049); test: Inhibition of c-RAF assessed as enzyme residual activity at 10 uM relative to untreated control; outline: as §2
[28] = molecular target: Protein kinase C epsilon type (Homo sapiens) (UniProt Q02156); test: Inhibition of PKCepsilon assessed as enzyme residual activity at 10 uM relative to untreated control; outline: as §2
MKN-45 [29] = test: Induction of apoptosis in human MKN45 assessed as accumulation at subG1 phase at 1 uM incubated for 7 days by flow cytometry (reference value: 10.9 +/- 3.2%); type: functional
[30] = molecular target: Angiopoietin-1 receptor (Homo sapiens) (UniProt Q02763); test: Inhibition of TIE2 assessed as enzyme residual activity at 10 uM relative to untreated control; outline: as §2
[31] = molecular target: Vascular endothelial growth factor receptor 2 (Homo sapiens, UniProt P35968); test: Inhibition of VEGFR2 assessed as enzyme residual activity at 10 uM relative to untreated control; outline: as §2
[32] = molecular target: Cyclin-dependent kinase 2/cyclin A (Homo sapiens) (UniProt P24941+P20248+P78396); test: Inhibition of CDK2/cyclinA assessed as enzyme residual activity at 10 uM relative to untreated control; type: protein-complex assay; outline: as §2
HUVEC [33] = test: Induction of apoptosis in human HUVEC assessed as accumulation at subG1 phase at 0.79 uM incubated for 4 days by flow cytometry (reference value: 15.4 +/- 1.5%); type: functional
MKN-45 [34] = test: Induction of apoptosis in human MKN45 assessed as accumulation at subG1 phase at 5 uM incubated for 7 days by flow cytometry (reference value: 10.9 +/- 3.2%); type: functional
MKN-45 [35] = test: Cytotoxic activity against human MKN45 cells assessed as cell viability at 5 uM incubated for 5 days by MTT assay; type: functional; conditions: MKN-45, 120 h, read-out: Activity; outline: as §1
HT-29 [36] = test: Cytotoxic activity against human HT-29 cells assessed as cell viability at 7.9 uM incubated for 3 days by MTT assay; type: functional; conditions: HT-29, 72 h, read-out: Activity
Outline: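 HT-29 cells in exponential growth were seeded at 10 000 viable cells per well in RPMI and left overnight. They were then exposed to compound for 3 days at 37 °C under 5% CO₂. MTT was added for 4 h, followed by overnight solubilisation in 10% SDS/0.01 M HCl and absorbance at 562 nm. Viability is expressed as % of untreated cells (100%), in triplicate.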

HT-29 [37] = test: Cytotoxic activity against human HT-29 cells assessed as cell viability at 26 uM incubated for 3 days by MTT assay; type: functional; conditions: HT-29, 72 h, read-out: Activity; outline: as §1
HT-29 [38] = test: Cytotoxic activity against human HT-29 cells assessed as cell viability at 2.6 uM incubated for 3 days by MTT assay; type: functional; conditions: HT-29, 72 h, read-out: Activity; outline: as §1
HT-29 [39] = test: Cytotoxic activity against human HT-29 cells assessed as cell viability at 52 uM incubated for 3 days by MTT assay; type: functional; conditions: HT-29, 72 h, read-out: Activity; outline: as §1
HT-29 [40] = test: Induction of apoptosis in human HT-29 assessed as accumulation at subG1 phase at 1.18 uM incubated for 7 days by flow cytometry (reference value: 3.4 +/- 0.9%); type: functional
Outline: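 HT-29 cells, 1.5 × 10⁵ per well, plated overnight, then exposed for 7 days to irinotecan at 1.18 μM, alone or with 7.9 μM test compound. Cells were trypsinized and stained for 1 h at 4 °C in PI buffer (sodium citrate, Triton X-100, PI). Sub-G1 fraction measured by flow cytometry (Nicoletti method). Drug-free control used as baseline. Triplicate.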

Chain of Platelet-derived growth factor receptor beta (Homo sapiens) (P09619 whole entry): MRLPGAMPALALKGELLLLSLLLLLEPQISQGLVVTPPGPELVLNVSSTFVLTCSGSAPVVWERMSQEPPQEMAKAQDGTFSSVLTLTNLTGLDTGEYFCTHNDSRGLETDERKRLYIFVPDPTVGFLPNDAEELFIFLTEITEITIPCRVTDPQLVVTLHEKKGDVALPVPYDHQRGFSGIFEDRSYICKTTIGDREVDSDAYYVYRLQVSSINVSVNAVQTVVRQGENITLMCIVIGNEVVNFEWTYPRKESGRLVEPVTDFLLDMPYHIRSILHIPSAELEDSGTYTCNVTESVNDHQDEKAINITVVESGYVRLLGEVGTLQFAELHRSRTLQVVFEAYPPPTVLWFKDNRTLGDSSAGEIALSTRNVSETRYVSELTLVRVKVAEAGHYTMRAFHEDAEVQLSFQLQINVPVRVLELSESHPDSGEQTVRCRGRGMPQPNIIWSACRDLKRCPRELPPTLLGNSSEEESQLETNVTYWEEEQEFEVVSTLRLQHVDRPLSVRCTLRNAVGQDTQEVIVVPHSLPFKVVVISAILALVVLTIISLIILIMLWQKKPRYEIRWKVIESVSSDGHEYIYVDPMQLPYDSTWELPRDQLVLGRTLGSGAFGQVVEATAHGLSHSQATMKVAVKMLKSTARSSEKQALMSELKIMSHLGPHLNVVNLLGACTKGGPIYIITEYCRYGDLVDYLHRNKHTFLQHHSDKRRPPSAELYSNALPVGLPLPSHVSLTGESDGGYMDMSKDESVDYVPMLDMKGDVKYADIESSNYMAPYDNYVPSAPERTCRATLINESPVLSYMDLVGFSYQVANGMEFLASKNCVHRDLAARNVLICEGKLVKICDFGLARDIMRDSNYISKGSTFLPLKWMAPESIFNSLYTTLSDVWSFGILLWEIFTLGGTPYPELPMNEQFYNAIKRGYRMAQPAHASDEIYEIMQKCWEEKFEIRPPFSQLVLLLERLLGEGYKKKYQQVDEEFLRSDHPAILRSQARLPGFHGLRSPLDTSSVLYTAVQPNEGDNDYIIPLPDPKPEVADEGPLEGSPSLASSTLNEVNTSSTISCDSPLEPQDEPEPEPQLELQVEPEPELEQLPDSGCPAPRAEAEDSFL
Chain of RAF proto-oncogene serine/threonine-protein kinase (Homo sapiens) (P04049 whole entry): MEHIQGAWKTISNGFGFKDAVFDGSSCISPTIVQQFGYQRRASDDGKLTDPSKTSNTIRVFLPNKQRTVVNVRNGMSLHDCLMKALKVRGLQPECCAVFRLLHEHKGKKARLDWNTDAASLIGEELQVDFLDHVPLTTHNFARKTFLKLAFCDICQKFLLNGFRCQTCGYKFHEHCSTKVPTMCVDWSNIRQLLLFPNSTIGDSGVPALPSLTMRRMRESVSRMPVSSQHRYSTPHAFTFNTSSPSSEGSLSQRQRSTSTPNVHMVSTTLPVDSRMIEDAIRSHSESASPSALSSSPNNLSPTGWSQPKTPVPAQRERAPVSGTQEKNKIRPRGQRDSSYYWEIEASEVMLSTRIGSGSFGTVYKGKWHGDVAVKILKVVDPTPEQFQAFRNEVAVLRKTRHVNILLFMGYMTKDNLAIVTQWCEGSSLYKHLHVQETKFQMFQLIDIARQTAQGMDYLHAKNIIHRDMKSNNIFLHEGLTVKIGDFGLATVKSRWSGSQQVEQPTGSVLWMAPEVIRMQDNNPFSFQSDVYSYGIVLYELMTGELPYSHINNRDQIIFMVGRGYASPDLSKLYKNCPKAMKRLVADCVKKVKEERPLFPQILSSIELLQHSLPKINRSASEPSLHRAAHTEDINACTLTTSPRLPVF
Chain of Receptor-type tyrosine-protein kinase FLT3 (Homo sapiens) (P36888 whole entry): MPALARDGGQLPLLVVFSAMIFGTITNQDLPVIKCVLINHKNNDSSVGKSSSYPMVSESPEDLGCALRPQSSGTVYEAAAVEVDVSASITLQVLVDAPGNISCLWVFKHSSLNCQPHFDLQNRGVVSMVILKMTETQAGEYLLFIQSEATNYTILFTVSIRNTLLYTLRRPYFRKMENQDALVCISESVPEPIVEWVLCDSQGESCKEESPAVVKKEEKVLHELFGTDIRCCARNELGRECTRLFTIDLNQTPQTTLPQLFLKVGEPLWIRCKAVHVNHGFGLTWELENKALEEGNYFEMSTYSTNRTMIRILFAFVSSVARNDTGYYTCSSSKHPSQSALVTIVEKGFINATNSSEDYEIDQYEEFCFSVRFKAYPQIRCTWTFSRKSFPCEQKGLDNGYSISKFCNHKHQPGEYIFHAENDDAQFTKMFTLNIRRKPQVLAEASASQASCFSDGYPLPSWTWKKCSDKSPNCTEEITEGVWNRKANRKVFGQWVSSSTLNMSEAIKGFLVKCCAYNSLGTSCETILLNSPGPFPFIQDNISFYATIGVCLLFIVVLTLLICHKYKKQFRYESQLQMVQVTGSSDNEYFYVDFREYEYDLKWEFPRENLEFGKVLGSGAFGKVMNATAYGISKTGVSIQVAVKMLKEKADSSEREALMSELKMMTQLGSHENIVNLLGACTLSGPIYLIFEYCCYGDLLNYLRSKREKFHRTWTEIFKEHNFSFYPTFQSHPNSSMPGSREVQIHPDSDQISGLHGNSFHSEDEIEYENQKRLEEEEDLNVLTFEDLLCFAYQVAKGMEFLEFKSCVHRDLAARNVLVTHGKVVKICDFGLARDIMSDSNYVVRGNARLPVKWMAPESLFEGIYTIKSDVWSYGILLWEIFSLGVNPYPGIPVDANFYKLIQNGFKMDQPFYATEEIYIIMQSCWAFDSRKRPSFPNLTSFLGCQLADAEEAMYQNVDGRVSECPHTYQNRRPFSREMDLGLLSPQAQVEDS

Activity [3]: 84% | Activity [8]: 97% | Activity [9]: 89% | Activity [12]: 93% | Activity [13]: 69% | Activity [14]: 92% | IC50 [15]: ≥ 10 µM | Activity [16]: 2% | Activity [23]: 99% | Activity [24]: 50% | Activity [26]: 109% | Activity [27]: 111% | Activity [28]: 77% | Activity [30]: 77% | Activity [31]: 0% | Activity [32]: 94%
Structure (SMILES): COc1cc(C2=C(c3c[nH]c4ncccc34)C(=O)NC2=O)cc(OC)c1OC
viability at 1 µM (MKN-45 [1]): 110% | viability at 10 µM (MKN-45 [2]): 58.7% | viability at 0.5 µM (MOLM-14 [4]): 65.9% | viability at 1 µM (MOLM-14 [5]): 38.9% | viability at 10 µM (MOLM-14 [6]): 4.41% | viability at 20 µM (MOLM-14 [7]): 3.56% | viability at 20 µM (MKN-45 [10]): 57.1% | inhibition (INH) [11]: 61% | viability at 0.5 µM (MKN-45 [17]): 113% | Activity (MKN-45 [18]): 65.9% | Activity (MKN-45 [19]): 37.8% | Activity (MKN-45 [20]): 50.7% | viability at 50 µM (MOLM-14 [21]): 1.77% | Activity (HUVEC [22]): 49.2% | viability at 50 µM (MKN-45 [25]): 44.7% | Activity (MKN-45 [29]): 9.3% | Activity (HUVEC [33]): 26.7% | Activity (MKN-45 [34]): 16.3% | viability at 5 µM (MKN-45 [35]): 86.8%

Structure (SMILES): COc1cc(OC)cc(C2=C(c3c[nH]c4ncccc34)C(=O)NC2=O)c1
viability at 7.9 µM (HT-29 [36]): 49.2% | viability at 1 µM (MKN-45 [1]): 118% | viability at 10 µM (MKN-45 [2]): 57% | viability at 20 µM (MKN-45 [10]): 62.1% | inhibition (INH) [11]: 25% | viability at 26 µM (HT-29 [37]): 43% | viability at 0.5 µM (MKN-45 [17]): 118% | Activity (MKN-45 [18]): 55.7% | Activity (MKN-45 [19]): 31.8% | viability at 2.6 µM (HT-29 [38]): 54.3% | Activity (MKN-45 [20]): 45.8% | viability at 52 µM (HT-29 [39]): 40.5% | viability at 50 µM (MKN-45 [25]): 59.4% | Activity (MKN-45 [29]): 12.7% | Activity (MKN-45 [34]): 24.8% | viability at 5 µM (MKN-45 [35]): 60.4%

Structure (SMILES): CCc1c2c(nc3ccc(OC(=O)N4CCC(N5CCCCC5)CC4)cc13)-c1cc3c(c(=O)n1C2)COC(=O)[C@]3(O)CC [IRINOTECAN]
Activity (HT-29 [40]): 18.3%
